Laboratory results published in ChEMBL document CHEMBL1124445, “Synthesis and pharmacology of a series of 3- and 4-(phosphonoalkyl)pyridine- and -piperidine-2-carboxylic acids. Potent N-methyl-D-aspartate receptor antagonists” (J Med Chem, 1989).

Legend:
[1] = Percent displacement determined by inhibition of [3H]-CPP binding against N-methyl-D-aspartate glutamate receptor in mice at 10 uM
Mus musculus = assay: Ability to protect against NMDA-induced lethality in mice after intraperitoneal administration; assay type: functional; details: ip, read-out: MED
Method in brief: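 Mice received the test drug ip 30 min before NMDA at 200 mg/kg ip; compounds were racemic. Five animals per dose. The endpoint was survival for more than 30 min after the NMDA injection. MED is the dose at which at least three of the five mice survived. The highest dose tested was 160 mg/kg.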

[2] = Compound was evaluated for the inhibition of the binding of [3H]CPP against N-methyl-D-aspartate glutamate receptor in mice
Method in brief: (§1)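 Racemic compounds tested for displacement of [3H]CPP binding to the NMDA receptor. Affinity reported as IC50 in nM.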

[3] = Compound was evaluated for the inhibition of the binding of [3H]-CPP against NMDA receptor in mice; method in brief: as §1
[4] = Percent displacement determined by inhibition of [3H]CPP binding against NMDA receptor in mice at 10 uM
[5] = Compound was evaluated for the inhibition of the binding of [3H]CPP against NMDA in mice

| Compound | Displacement [1] [%] | minimal effective dose (Mus musculus) [mg/kg] | also measured |
| --- | --- | --- | --- |
| O=C(O)c1ncccc1/C=C/P(=O)(O)O | 26 | > 160 | – |
| O=C(O)c1cc(CCCCP(=O)(O)O)ccn1 | 25 | > 160 | – |
| O=C(O)C1CN(CCCP(=O)(O)O)CCN1 (stereo unspecified) | – | 2.5 | IC50 [2]: 72 nM |
| O=C(O)[C@H]1NCCC[C@H]1CP(=O)(O)O | 19 | – | – |
| O=C(O)[C@@H]1C[C@H](CCCCP(=O)(O)O)CCN1 | 26 | > 160 | – |
| O=C(O)[C@@H]1C[C@H](CP(=O)(O)O)CCN1 [SELFOTEL] | – | 10 | IC50 [3]: 95 nM |
| O=C(O)c1ncccc1/C=C\P(=O)(O)O | 20 | > 160 | – |
| O=C(O)[C@H]1NCCC[C@H]1CCP(=O)(O)O | – | 160 | IC50 [3]: 1000 nM |
| O=C(O)c1ncccc1CCP(=O)(O)O | – | > 160 | IC50 [3]: 3500 nM |
| O=C(O)c1cc(CCCP(=O)(O)O)ccn1 | 34 | > 160 | – |
| O=C(O)c1ncccc1CP(=O)(O)O | – | > 160 | Displacement [4]: -18% |
| O=C(O)[C@@H]1C[C@H](CCP(=O)(O)O)CCN1 | – | > 160 | IC50 [2]: 6600 nM |
| O=C(O)c1cc(CP(=O)(O)O)ccn1 | – | > 160 | Displacement [4]: 4% |
| NC(CCCCCP(=O)(O)O)C(=O)O (stereo unspecified) [AP-7] | – | 160 | IC50 [5]: 320 nM |
| O=C(O)c1cc(CCP(=O)(O)O)ccn1 | – | > 160 | IC50 [2]: 3500 nM |
| O=C(O)[C@@H]1C[C@H](CCCP(=O)(O)O)CCN1 | – | 40 | IC50 [2]: 120 nM |
